Laboratory results as given in ChEMBL document CHEMBL4152234, “Aminobenzothiazole derivatives stabilize the thermolabile p53 cancer mutant Y220C and show anticancer activity in p53-Y220C cell lines” (Eur J Med Chem, 2018).
Activity calls are given as the source filed them. The calls are words filed in the database; no cut-off is given here.

Experiments:
Assay type in all cases: cell-based
[1] = tested on: Cellular tumor antigen p53 (Homo sapiens), P04637 [Y220C]; test: Activation of p53 Y220C mutant in human NUGC3 cells assessed as change in MYC mRNA level at 60 uM after 18 hrs by RT-PCR method relative to control
Procedure, shortened: (§1)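 p53 signalling qPCR array covering 84 p53 pathway genes. Cells were exposed for 18 h, and compound and control wells both held 0.5% DMSO. Total RNA was extracted and purified. Fold-changes were calculated by the ΔΔCt method against the untreated sample, with β2-microglobulin (B2M) as the housekeeping gene. Each cell line was run in two independent biological replicates.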

[2] = tested on: Cellular tumor antigen p53 (Homo sapiens), P04637 [Y220C]; test: Activation of p53 Y220C mutant in human NUGC3 cells assessed as change in TNFRSF10D mRNA level at 60 uM after 18 hrs by RT-PCR method relative to control; procedure, shortened: as §1
[3] = tested on: Cellular tumor antigen p53 (Homo sapiens), P04637 [Y220C]; test: Activation of p53 Y220C mutant in human NUGC3 cells assessed as change in BCL2 mRNA level at 60 uM after 18 hrs by RT-PCR method relative to control
Procedure, shortened: (§2)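 p53 signalling qPCR array covering 84 genes. Cells were exposed for 18 h, with 0.5% DMSO in both compound and control samples. Total RNA was extracted and purified. Fold-changes were calculated by ΔΔCt using β2-microglobulin (B2M) as the housekeeping gene. Two independent biological replicates were run per cell line.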

[4] = tested on: Cellular tumor antigen p53 (Homo sapiens), P04637 [Y220C]; test: Activation of p53 Y220C mutant in human NUGC3 cells assessed as change in PCNA mRNA level at 60 uM after 18 hrs by RT-PCR method relative to control; procedure, shortened: as §1
[5] = target: T1, Cellular tumor antigen p53 (Homo sapiens, UniProt P04637); test: Activation of p53 in human NUGC4 cells assessed as change in TRAF2 mRNA level at 60 uM after 18 hrs by RT-PCR method relative to control; details: read-out: FC
[6] = tested on: Cellular tumor antigen p53 (Homo sapiens), P04637 [Y220C]; test: Activation of p53 Y220C mutant in human NUGC3 cells assessed as change in IL6 mRNA level at 60 uM after 18 hrs by RT-PCR method relative to control; procedure, shortened: as §1
[7] = tested on: Cellular tumor antigen p53 (Homo sapiens), P04637 [Y220C]; test: Activation of p53 Y220C mutant in human NUGC3 cells assessed as change in TNF mRNA level at 60 uM after 18 hrs by RT-PCR method relative to control; procedure, shortened: as §1
[8] = tested on: Cellular tumor antigen p53 (Homo sapiens), P04637 [Y220C]; test: Activation of p53 Y220C mutant in human NUGC3 cells assessed as change in RB1 mRNA level at 60 uM after 18 hrs by RT-PCR method relative to control; procedure, shortened: as §1
[9] = tested on: Cellular tumor antigen p53 (Homo sapiens), P04637 [Y220C]; test: Activation of p53 Y220C mutant in human HuH7 cells assessed as increase in NOXA mRNA level at 30 uM after 18 hrs by RT-PCR method
Procedure, shortened: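 Real-time PCR. Cells were treated for 18 h, with 0.5% DMSO in both compound and control samples. Relative mRNA levels were quantified by the ΔΔCt method as fold-change against the untreated sample. Each sample was measured in triplicate, and data are given as mean ± SEM with an unpaired t-test.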

[10] = tested on: Cellular tumor antigen p53 (Homo sapiens), P04637 [Y220C]; test: Activation of p53 Y220C mutant in human NUGC3 cells assessed as change in PIDD1 mRNA level at 60 uM after 18 hrs by RT-PCR method relative to control; procedure, shortened: as §1
[11] = tested on: Cellular tumor antigen p53 (Homo sapiens), P04637 [Y220C]; test: Activation of p53 Y220C mutant in human NUGC3 cells assessed as change in MDM4 mRNA level at 60 uM after 18 hrs by RT-PCR method relative to control; procedure, shortened: as §1
[12] = target: T1, Cellular tumor antigen p53; test: Activation of p53 in human NUGC4 cells assessed as change in GADD45A mRNA level at 60 uM after 18 hrs by RT-PCR method relative to control; details: read-out: FC
Procedure, shortened: (§3)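 p53 signaling qPCR array of 84 p53-pathway genes. Cells were treated in 6-well plates for 18 h with 0.5% DMSO in compound and control samples. Total RNA was extracted and fold-changes were obtained by the ΔΔCt method against untreated control, with β2-microglobulin (B2M) as housekeeping gene. Two independent biological replicates per cell line.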

[13] = tested on: Cellular tumor antigen p53 (Homo sapiens), P04637 [Y220C]; test: Activation of p53 Y220C mutant in human NUGC3 cells assessed as change in SESN2 mRNA level at 60 uM after 18 hrs by RT-PCR method relative to control; procedure, shortened: as §1
[14] = target: T1, Cellular tumor antigen p53; test: Activation of p53 in human NUGC4 cells assessed as change in TP53 mRNA level at 60 uM after 18 hrs by RT-PCR method relative to control; details: read-out: FC
[15] = tested on: Cellular tumor antigen p53 (Homo sapiens), P04637 [Y220C]; test: Activation of p53 Y220C mutant in human NUGC3 cells assessed as change in XRCC5 mRNA level at 60 uM after 18 hrs by RT-PCR method relative to control; procedure, shortened: as §1
[16] = tested on: Cellular tumor antigen p53 (Homo sapiens), P04637 [Y220C]; test: Activation of p53 Y220C mutant in human NUGC3 cells assessed as change in BIRC5 mRNA level at 60 uM after 18 hrs by RT-PCR method relative to control; procedure, shortened: as §2
[17] = target: T1, Cellular tumor antigen p53; test: Activation of p53 in human NUGC4 cells assessed as change in BRCA1 mRNA level at 60 uM after 18 hrs by RT-PCR method relative to control; details: read-out: FC; procedure, shortened: as §3
[18] = tested on: Cellular tumor antigen p53 (Homo sapiens), P04637 [Y220C]; test: Activation of p53 Y220C mutant in human NUGC3 cells assessed as change in RELA mRNA level at 60 uM after 18 hrs by RT-PCR method relative to control; procedure, shortened: as §1
[19] = tested on: Cellular tumor antigen p53 (Homo sapiens), P04637 [Y220C]; test: Activation of p53 Y220C mutant in human NUGC3 cells assessed as change in TADA3 mRNA level at 60 uM after 18 hrs by RT-PCR method relative to control; procedure, shortened: as §1
[20] = target: T1, Cellular tumor antigen p53; test: Activation of p53 in human NUGC4 cells assessed as change in CASP2 mRNA level at 60 uM after 18 hrs by RT-PCR method relative to control; details: read-out: FC; procedure, shortened: as §3
[21] = target: T1, Cellular tumor antigen p53; test: Activation of p53 in human NUGC4 cells assessed as change in ESR1 mRNA level at 60 uM after 18 hrs by RT-PCR method relative to control; details: read-out: FC; procedure, shortened: as §3
[22] = tested on: Cellular tumor antigen p53 (Homo sapiens), P04637 [Y220C]; test: Activation of p53 Y220C mutant in human NUGC3 cells assessed as change in CDK4 mRNA level at 60 uM after 18 hrs by RT-PCR method relative to control; procedure, shortened: as §2
[23] = tested on: Cellular tumor antigen p53 (Homo sapiens), P04637 [Y220C]; test: Activation of p53 Y220C mutant in human NUGC3 cells assessed as change in KAT2B mRNA level at 60 uM after 18 hrs by RT-PCR method relative to control; procedure, shortened: as §1
[24] = target: T1, Cellular tumor antigen p53; test: Activation of p53 in human NUGC4 cells assessed as change in S1AH1 mRNA level at 60 uM after 18 hrs by RT-PCR method relative to control; details: read-out: FC
[25] = tested on: Cellular tumor antigen p53 (Homo sapiens), P04637 [Y220C]; test: Activation of p53 Y220C mutant in human NUGC3 cells assessed as change in TP53 mRNA level at 60 uM after 18 hrs by RT-PCR method relative to control; procedure, shortened: as §1
[26] = tested on: Cellular tumor antigen p53 (Homo sapiens), P04637 [Y220C]; test: Activation of p53 Y220C mutant in human NUGC3 cells assessed as change in BRCA1 mRNA level at 60 uM after 18 hrs by RT-PCR method relative to control; procedure, shortened: as §2
[27] = target: T1, Cellular tumor antigen p53; test: Activation of p53 in human NUGC4 cells assessed as change in TP63 mRNA level at 60 uM after 18 hrs by RT-PCR method relative to control; details: read-out: FC

Work on CCNC(=O)c1c(O)c(I)c(-n2cccc2)c2sc(N(CC)CC)nc12 yielded a fold change (FC) [1] of 2.4, a fold change (FC) [2] of 1 and a fold change (FC) [3] of 1.7. For the same molecule, the fold change (FC) [4] was 0.8, the fold induction at 60 µM [5] was 0.8 and the fold change (FC) [6] was 6.4. For the same molecule, the fold change (FC) [7] was 5.6, the fold change (FC) [8] was 0.9 and the Activity [9] was “Active”. The fold change (FC) [10] was 1.2, the fold change (FC) [11] was 1.3 and the fold induction at 60 µM [12] was 1.7. It also gave a fold change (FC) [13] of 0.7, a fold induction at 60 µM [14] of 0.8 and a fold change (FC) [15] of 1.4. For the same molecule, the fold change (FC) [16] was 0.6, the fold induction at 60 µM [17] was 0.7 and the fold change (FC) [18] was 1.1. It also gave a fold change (FC) [19] of 0.8, a fold induction at 60 µM [20] of 0.7 and a fold induction at 60 µM [21] of 8.1. For the same molecule, the fold change (FC) [22] was 1.3, the fold change (FC) [23] was 0.8 and the fold induction at 60 µM [24] was 1.2. For the same molecule, the fold change (FC) [25] was 0.7, the fold change (FC) [26] was 0.6 and the fold induction at 60 µM [27] was 0.5.
